Source: ChEMBL document CHEMBL1649269, “In vitro activities of three new dihydrofolate reductase inhibitors against clinical isolates of gram-positive bacteria” (2009)
Values after ≈ are worked out from the molar mass of the structure shown.

Legend:
Corynebacterium sp. [1] = assay: Antimicrobial activity against Corynebacterium spp. by agar dilution method; type: functional
Staphylococcus [2] = assay: Antimicrobial activity against Coagulase-negative Staphylococcus by agar dilution method; type: functional
In short: (§1)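 CLSI agar dilution MIC testing of clinical isolates of staphylococci and Listeria. S. aureus ATCC 29213 and S. pneumoniae ATCC 49619 served as control strains. The percentage of susceptible isolates was calculated from CLSI breakpoints.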

Staphylococcus aureus [3] = assay: Antimicrobial activity against methicillin-resistant Staphylococcus aureus assessed as susceptible isolates by agar dilution method; type: functional
In short: (§2)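 MICs against clinical MRSA or MSSA isolates by CLSI agar dilution, with S. aureus ATCC 29213 as control strain. Percentage of susceptible isolates was calculated from the MICs using CLSI breakpoints.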

Streptococcus pneumoniae [4] = assay: Antimicrobial activity against Streptococcus pneumoniae assessed as susceptible isolates by agar dilution method; type: functional
In short: (§3)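 Clinical isolates of beta-hemolytic streptococci, S. mitis and S. pneumoniae were tested by CLSI methodology, with Mueller-Hinton medium supplemented with 5% lysed horse blood. S. aureus ATCC 29213 and S. pneumoniae ATCC 49619 served as control strains. The percentage of susceptible isolates was derived from CLSI breakpoints.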

Streptococcus pneumoniae [5] = assay: Antimicrobial activity against Streptococcus pneumoniae by agar dilution method; type: functional; in short: as §3
Staphylococcus aureus [6] = assay: Antimicrobial activity against methicillin-resistant Staphylococcus aureus by agar dilution method; type: functional; in short: as §2
[7] = Antimicrobial activity against Group G Streptococcus assessed as susceptible isolates by agar dilution method; type: functional, Streptococcus sp. 'group G'; in short: as §3
Staphylococcus aureus [8] = assay: Antimicrobial activity against methicillin-sensitive Staphylococcus aureus by agar dilution method; type: functional; in short: as §2
[9] = system: Streptococcus sp. 'group B'; assay: Antimicrobial activity against Group B Streptococcus by agar dilution method; type: functional; in short: as §3
[10] = system: Streptococcus sp. 'group A'; assay: Antimicrobial activity against Group A Streptococcus assessed as susceptible isolates by agar dilution method; type: functional; in short: as §3
[11] = Antimicrobial activity against Group C Streptococcus assessed as susceptible isolates by agar dilution method; type: functional, Streptococcus sp. 'group C'; in short: as §3
Listeria monocytogenes [12] = assay: Antimicrobial activity against Listeria monocytogenes by agar dilution method; type: functional; in short: as §1
Streptococcus mitis [13] = assay: Antimicrobial activity against Streptococcus mitis by broth dilution method
[14] = system: Streptococcus sp. 'group B'; assay: Antimicrobial activity against Group B Streptococcus assessed as susceptible isolates by agar dilution method; type: functional; in short: as §3
[15] = Antimicrobial activity against Group G Streptococcus by agar dilution method; type: functional; conditions: Streptococcus sp. 'group G'; in short: as §3
Staphylococcus aureus [16] = assay: Antimicrobial activity against vancomycin-resistant Staphylococcus aureus by agar dilution method; type: functional
In short: (§4)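 Clinical S. aureus isolates classed as hVISA or VISA by population analysis profiling. MICs by CLSI agar dilution, with S. aureus ATCC 29213 as control strain.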

Staphylococcus aureus [17] = assay: Antimicrobial activity against methicillin-sensitive Staphylococcus aureus assessed as susceptible isolates by agar dilution method; type: functional; in short: as §2
Staphylococcus [18] = assay: Antimicrobial activity against Coagulase-negative Staphylococcus assessed as susceptible isolates by agar dilution method; type: functional; in short: as §1
[19] = system: Streptococcus sp. 'group A'; assay: Antimicrobial activity against Group A Streptococcus by agar dilution method; type: functional; in short: as §3
Staphylococcus aureus [20] = assay: Antimicrobial activity against Heterovancomycin-resistant Staphylococcus aureus assessed as susceptible isolates by agar dilution method; type: functional
[21] = Antimicrobial activity against Group C Streptococcus by agar dilution method; type: functional; conditions: Streptococcus sp. 'group C'; in short: as §3
Staphylococcus aureus [22] = assay: Antimicrobial activity against vancomycin-resistant Staphylococcus aureus assessed as susceptible isolates by agar dilution method; type: functional
Staphylococcus aureus [23] = assay: Antimicrobial activity against Heterovancomycin-resistant Staphylococcus aureus by agar dilution method; type: functional; in short: as §4
Corynebacterium sp. [24] = assay: Antimicrobial activity against Corynebacterium spp. assessed as susceptible isolates by agar dilution method; type: functional
Streptococcus mitis [25] = assay: Antimicrobial activity against Streptococcus mitis assessed as susceptible isolates by agar dilution method; type: functional; conditions: in the assay text read “broth dilution method” for “agar dilution method”; in short: as §3
Listeria monocytogenes [26] = assay: Antimicrobial activity against Listeria monocytogenes assessed as susceptible isolates by agar dilution method; type: functional; in short: as §1

Row | Compound | MIC50 (Corynebacterium sp. [1]) | MIC90 (Corynebacterium sp. [1]) | MIC50 (Staphylococcus [2]) | MIC90 (Staphylococcus [2]) | Activity (Streptococcus pneumoniae [4]) | MIC50 (Streptococcus pneumoniae [5]) | MIC90 (Streptococcus pneumoniae [5]) | MIC50 [9] | MIC90 [9] | MIC (Listeria monocytogenes [12]) | MIC50 (Listeria monocytogenes [12]) | MIC90 (Listeria monocytogenes [12]) | MIC50 (Streptococcus mitis [13]) | MIC [15] | MIC50 [15] | MIC90 [15] | MIC50 (Staphylococcus aureus [16]) | MIC90 (Staphylococcus aureus [16]) | Activity (Staphylococcus aureus [17]) | Activity (Staphylococcus [18]) | also measured
1 | CN[C@H](CC(C)C)C(=O)N[C@H]1C(=O)N[C@@H](CC(N)=O)C(=O)N[C@H]2C(=O)N[C@H]3C(=O)N[C@H](C(=O)N[C@H](C(=O)O)c4cc(O)cc(O)c4-c4cc3ccc4O)[C@H](O)c3ccc(c(Cl)c3)Oc3cc2cc(c3O[C@@H]2O[C@H](CO)[C@@H](O)[C@H](O)[C@H]2O[C@H]2C[C@](C)(N)[C@H](O)[C@H](C)O2)Oc2ccc(cc2Cl)[C@H]1O [VANCOMYCIN] | 0.25 µg/mL (≈ 0.173 µM) | 0.5 µg/mL (≈ 0.345 µM) | 1 µg/mL (≈ 0.69 µM) | 2 µg/mL (≈ 1.38 µM) | 100% | 0.12 µg/mL (≈ 0.0828 µM) | 0.25 µg/mL (≈ 0.173 µM) | 0.25 µg/mL (≈ 0.173 µM) | 0.25 µg/mL (≈ 0.173 µM) | 1 µg/mL (≈ 0.69 µM) | 1 µg/mL (≈ 0.69 µM) | 1 µg/mL (≈ 0.69 µM) | 1 µg/mL (≈ 0.69 µM) | 0.12 µg/mL (≈ 0.0828 µM) | 0.12 µg/mL (≈ 0.0828 µM) | 0.12 µg/mL (≈ 0.0828 µM) | 2 µg/mL (≈ 1.38 µM) | 4 µg/mL (≈ 2.76 µM) | 100% | 100% | Activity (Staphylococcus aureus [3]): 100%; MIC50 (Staphylococcus aureus [6]): 1 µg/mL (≈ 0.69 µM); MIC90 (Staphylococcus aureus [6]): 1 µg/mL (≈ 0.69 µM); Activity [7]: 100%; MIC50 (Staphylococcus aureus [8]): 1 µg/mL (≈ 0.69 µM); MIC90 (Staphylococcus aureus [8]): 1 µg/mL (≈ 0.69 µM); Activity [10]: 100%; Activity [11]: 100%; Activity [14]: 100%; MIC50 [19]: 0.25 µg/mL (≈ 0.173 µM); MIC90 [19]: 0.25 µg/mL (≈ 0.173 µM); Activity (Staphylococcus aureus [20]): 96%; MIC [21]: 0.12 µg/mL (≈ 0.0828 µM); MIC50 [21]: 0.12 µg/mL (≈ 0.0828 µM); MIC90 [21]: 0.5 µg/mL (≈ 0.345 µM); Activity (Staphylococcus aureus [22]): 52%; MIC50 (Staphylococcus aureus [23]): 1 µg/mL (≈ 0.69 µM); MIC90 (Staphylococcus aureus [23]): 2 µg/mL (≈ 1.38 µM)
2 | COc1cc(Cc2cnc(N)nc2N)cc(/C=C/C(=O)N2N=Cc3ccccc3C2c2cnc(N(C)C)nc2)c1OC (stereo not given) | 0.12 µg/mL (≈ 0.212 µM) | 4 µg/mL (≈ 7.07 µM) | 0.06 µg/mL (≈ 0.106 µM) | 8 µg/mL (≈ 14.1 µM) | 100% | 0.12 µg/mL (≈ 0.212 µM) | 0.25 µg/mL (≈ 0.442 µM) | 0.06 µg/mL (≈ 0.106 µM) | 0.12 µg/mL (≈ 0.212 µM) | 0.03 µg/mL (≈ 0.053 µM) | 0.03 µg/mL (≈ 0.053 µM) | 0.03 µg/mL (≈ 0.053 µM) | 0.03 µg/mL (≈ 0.053 µM) | 0.06 µg/mL (≈ 0.106 µM) | 0.06 µg/mL (≈ 0.106 µM) | 0.06 µg/mL (≈ 0.106 µM) | 0.25 µg/mL (≈ 0.442 µM) | 0.5 µg/mL (≈ 0.884 µM) | 100% | 86% | MIC50 (Staphylococcus aureus [6]): 0.06 µg/mL (≈ 0.106 µM); MIC90 (Staphylococcus aureus [6]): 0.25 µg/mL (≈ 0.442 µM); Activity [7]: 100%; Activity (Corynebacterium sp. [24]): 83%; Activity (Streptococcus mitis [25]): 100%; MIC50 (Staphylococcus aureus [8]): 0.03 µg/mL (≈ 0.053 µM); MIC90 (Staphylococcus aureus [8]): 0.03 µg/mL (≈ 0.053 µM); MIC [9]: 0.06 µg/mL (≈ 0.106 µM); Activity [10]: 100%; Activity [11]: 100%; Activity [14]: 100%; MIC [19]: 0.06 µg/mL (≈ 0.106 µM); MIC50 [19]: 0.06 µg/mL (≈ 0.106 µM); MIC90 [19]: 0.06 µg/mL (≈ 0.106 µM); Activity (Listeria monocytogenes [26]): 100%; MIC50 [21]: 0.06 µg/mL (≈ 0.106 µM); MIC90 [21]: 0.06 µg/mL (≈ 0.106 µM); MIC50 (Staphylococcus aureus [23]): 0.25 µg/mL (≈ 0.442 µM); MIC90 (Staphylococcus aureus [23]): 0.25 µg/mL (≈ 0.442 µM)
3 | COc1c(N2C[C@@H]3CCCN[C@@H]3C2)c(F)cc2c(=O)c(C(=O)O)cn(C3CC3)c12 [MOXIFLOXACIN] | 1 µg/mL (≈ 2.49 µM) | 8 µg/mL (≈ 19.9 µM) | 0.25 µg/mL (≈ 0.623 µM) | 8 µg/mL (≈ 19.9 µM) | 100% | 0.25 µg/mL (≈ 0.623 µM) | 0.25 µg/mL (≈ 0.623 µM) | 0.25 µg/mL (≈ 0.623 µM) | 0.5 µg/mL (≈ 1.25 µM) | 0.5 µg/mL (≈ 1.25 µM) | 0.5 µg/mL (≈ 1.25 µM) | 1 µg/mL (≈ 2.49 µM) | 0.25 µg/mL (≈ 0.623 µM) | 0.25 µg/mL (≈ 0.623 µM) | 0.25 µg/mL (≈ 0.623 µM) | 0.5 µg/mL (≈ 1.25 µM) | 8 µg/mL (≈ 19.9 µM) | 8 µg/mL (≈ 19.9 µM) | 92% | 55% | Activity (Staphylococcus aureus [3]): 4%; MIC [9]: 0.25 µg/mL (≈ 0.623 µM); MIC (Staphylococcus aureus [16]): 8 µg/mL (≈ 19.9 µM); MIC [19]: 0.25 µg/mL (≈ 0.623 µM); MIC50 [19]: 0.25 µg/mL (≈ 0.623 µM); MIC90 [19]: 0.5 µg/mL (≈ 1.25 µM); Activity (Staphylococcus aureus [20]): 8%; MIC [21]: 0.25 µg/mL (≈ 0.623 µM); MIC50 [21]: 0.25 µg/mL (≈ 0.623 µM); MIC90 [21]: 0.5 µg/mL (≈ 1.25 µM); Activity (Staphylococcus aureus [22]): 0%; MIC50 (Staphylococcus aureus [23]): 4 µg/mL (≈ 9.96 µM); MIC90 (Staphylococcus aureus [23]): 4 µg/mL (≈ 9.96 µM)
